An excerpt weighted towards active compounds, which were near 2.6% of everything screened.
OXTR agonist = activates the human oxytocin receptor; P30559; CHO-OTR cells, Fluo-8 calcium fluorescence; normalized: DMSO 0%, oxytocin 100%; activation, % at 3 µM; 320,000 tested, 0.32% active; AID 2435;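 active = activation above the mean of all tested compounds plus 3 SD, cutoff set per screening run, cut at about 20% in these data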;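 also: peak over basal fluorescence ratio from a 100 s FLIPR kinetic read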
Target sequence (P30559 whole entry, looked up): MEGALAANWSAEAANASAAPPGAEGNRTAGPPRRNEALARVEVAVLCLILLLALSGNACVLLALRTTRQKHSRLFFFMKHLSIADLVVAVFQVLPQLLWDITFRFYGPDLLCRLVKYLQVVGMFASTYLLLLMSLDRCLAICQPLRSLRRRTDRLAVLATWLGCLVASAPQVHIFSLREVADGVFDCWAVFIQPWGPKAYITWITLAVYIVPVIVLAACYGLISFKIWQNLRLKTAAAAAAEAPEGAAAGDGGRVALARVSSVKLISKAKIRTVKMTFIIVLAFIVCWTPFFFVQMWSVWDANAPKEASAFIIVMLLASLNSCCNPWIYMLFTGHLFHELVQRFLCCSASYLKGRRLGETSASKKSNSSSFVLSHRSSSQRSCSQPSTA
OX1R antag-1 = antagonists of human orexin 1 receptor; CHO/OX1R cells, Fluo-8 calcium fluorescence, orexin A; 330,000 tested, 0.43% active; O43613; AID 434989; inhibition, % at 5 µM;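 active = inhibition above its plate's threshold, mean inhibition of all tested compounds on the plate plus 3 SD, cut at about 37% in these data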
CHO parental Ca = signal in parental CHO cells, OX1R antagonist counter-screen. parental CHO-K1, ATP-induced calcium, Fluo-8 fluorescence. inhibition, % at 5.6 µM. 330,000 tested, 0.63% active;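 active = inhibition above that plate's mean sample inhibition plus 3 SD, cut at about 26% in these data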
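Material – parental CHO cells · Reagent – ATP stimulus · Compound – single nominal dose of 5.6 µM per compound · Detection – Fluo-8 fluorescence · Read-out basis – percent inhibition of calcium signal · Controls – ATP-challenged DMSO wells low, unchallenged DMSO wells high · Repeats – no replicates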
OXTR potentiate = potentiates the human oxytocin receptor response | P30559 | CHO-OTR cells, Fluo-8 calcium fluorescence, potentiator mode; 0% = oxytocin EC15, 100% = EC100 | activation, % at 3 µM | 320,000 tested, 0.061% active | AID 2445;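 active = activation above that plate's cutoff, the mean activation of tested compounds plus 3 SD, cut at about 6.6% in these data, passing the limit was not always enough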
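Assay system: CHO cell line stably expressing human OTR | Also added: Oxytocin at about EC15, sub-maximal agonist stimulus | Times: Compound 6 min at room temperature before oxytocin, 100 s read | Measured by: Fluo-8 intracellular calcium fluorescence, ex 470-495, em 515-575 nm | Controls: EC15 oxytocin alone as 0%, 75 nM oxytocin as 100%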
V1aR counter = activates human V1a receptor in oxytocin agonist counter-screen; P37288; CHO-V1R cells, Fluo-8 calcium fluorescence, agonist mode; 0% DMSO, 100% 3 nM vasopressin; activation, % at 3 µM; 320,000 tested, 0.25% active;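 active = activation above the mean activation of all tested compounds plus 3 SD, per screening run, cut at about 20% in these data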;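 also: signal is peak over basal fluorescence ratio across a 100 second FLIPR read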
OX1R antag-2 = antagonists of human orexin 1 receptor (OX1R). 330,000 tested, 1.8% active. O43613. OX1R-expressing cells, FRET antagonist read-out. inhibition, % at 6.6 µM; in the data active = inhibition mostly above about 38%, no sharp cut-off; inactive = mostly below about 40%
A number is an active result; - = inactive; . = no result given.

SMILES	OXTR agonist	OX1R antag-1	CHO parental Ca	OXTR potentiate	V1aR counter	OX1R antag-2
COc1ccc(C(=O)OCC(=O)c2c[nH]c3ccccc23)cc1OC	-	-	-	-	-	32
O=C(NCc1nnnn1-c1ccc(F)cc1)c1ccc([N+](=O)[O-])o1	-	-	-	-	-	54.3
Cc1ccc(NC(=O)C2C(c3ccccc3)C2(Cl)Cl)c(C)c1 (stereo not given)	-	-	-	-	-	77
CC[C@@H]1CCCCc2ccccc2[C@H](C(=O)C[C@H](O)CC(C)=O)OC1=O	-	-	-	-	-	-
CCN(CC)c1ccc2cc(-c3nc(-c4ccc(OC)cc4)cs3)c(=O)oc2c1	454	106	97	-	297	-
CCCC(C)C(=O)OCC(=O)Nc1ccc(Br)cc1 (stereo not given)	-	-	-	-	-	-
CN(CC(=O)Nc1ccc(F)c(Cl)c1)S(=O)(=O)c1cccc2nsnc12	-	-	-	-	-	-
CCOc1c(Cl)cc(/C=N/NC(N)=S)cc1OC	-	-	-	-	-	-
C/C=C(/C)C(=O)O[C@@H]1c2c(ccc3ccc(=O)oc23)OC(C)(C)[C@@H]1OC(=O)/C(C)=C\C	-	-	62	-	-	-
CC(C)CN(C(=O)COC(=O)c1ccc([N+](=O)[O-])o1)C1CCS(=O)(=O)C1 (stereo not given)	-	-	-	-	-	75
Fc1c(F)c(F)c(N=Cc2ccc3ncccc3c2)c(F)c1F	-	-	-	-	-	-
COC(=O)/C=c1/s/c(=C(/C#N)C(=O)N2CCCCC2)n(-c2ccccc2)c1=O	-	-	-	-	-	-
CC(C)NC(=O)CC(c1ccccc1)c1cc(Br)ccc1O (stereo not given)	-	-	-	-	-	-
CCC(C)(C)C1CCc2nc3ccccc3c(C(=O)OC(C)C(=O)Nc3c(C)n(C)n(-c4ccccc4)c3=O)c2C1 (stereo not given)	-	-	-	-	-	-
O=C1c2cccnc2-c2ncccc21	-	-	-	-	-	54
CCC1CCC/C1=N\NC(=O)c1ccccc1C (stereo not given)	-	-	-	-	-	-
CCN(C(=O)CSc1n[nH]c(N)n1)C1CCCCC1	-	-	-	-	-	-
O=C(Nc1ncccn1)c1ccc([N+](=O)[O-])cc1Cl	-	-	-	-	-	-
Cc1ccc(C(C)C)c(OCC(=O)NNC(=O)Cn2[nH]c(=O)c3ccccc3c2=O)c1	-	-	-	-	-	-
Cc1ccc(C)c(S(=O)(=O)N2CCCOC2CNC(=O)C(=O)NCCc2ccccc2)c1 (stereo not given)	-	-	-	-	-	54
NNC(=O)c1cc(-c2cccs2)nc2ccccc12	-	-	-	-	-	-
COCCN1CCn2c(nc3cc([N+](=O)[O-])ccc32)C1	-	-	-	-	-	40
O=C(CSc1nc2ccccc2c(=O)n1CCCN1CCOCC1)NC12CC3CC(CC(C3)C1)C2	-	-	-	-	-	-
C/C(=N\OCC(=O)Nc1ccc(F)c(F)c1F)c1cc2ccccc2o1	-	-	-	-	-	65
Cc1nc(SCCc2nc3ccccc3[nH]2)c2oc3ccccc3c2n1	-	-	-	-	-	59
SMILES	OXTR agonist	OX1R antag-1	CHO parental Ca	OXTR potentiate	V1aR counter	OX1R antag-2
CN1C(=O)c2cccc3c(S(=O)(=O)Nc4ccccn4)ccc1c23	-	-	-	-	-	68
O=C(/C=C/c1ccc([N+](=O)[O-])s1)N1CCCCC1	-	-	-	-	-	74.0
Fc1ccc(NC(=S)NC2CCN(Cc3ccccc3)CC2)cc1	-	-	-	-	-	-
Cc1ccccc1S(=O)(=O)Oc1ccccc1C(=O)Oc1ccccc1	-	-	39	-	-	-
CCC1CN(C(=O)N2CCC(C(=O)Nc3ccccc3OC)CC2)c2ccccc2O1 (stereo not given)	-	-	-	-	-	-
O=C(NCC1CCCO1)c1cccc(NS(=O)(=O)c2ccc(Br)cc2)c1 (stereo not given)	-	-	-	-	-	-
COc1cc2c(cc1OC)CN(C(=O)c1ccc([N+](=O)[O-])o1)CC2	-	-	-	-	-	46
COc1ccc(Cl)cc1S(=O)(=O)N1CCC(C(=O)NC2CC2)CC1	-	-	-	-	-	-
O=C(COc1ccccc1/C=C1\SC(=S)NC1=O)Nc1ccc(F)cc1	-	-	-	-	-	57
Cc1cccc(OC(C)C(=O)OCC(=O)Nc2sccc2C(N)=O)c1 (stereo not given)	-	-	-	-	-	-
CCOC(=O)C1=C(COC(=O)c2ccc([N+](=O)[O-])o2)NC(=O)NC1C (stereo not given)	-	-	-	-	-	30
O=[N+]([O-])c1ccc(/C=N/NC(=S)Nc2ccccc2)o1	-	-	-	-	-	-
Cc1ccc(NC(=O)CN(C)C(=O)c2cccc(S(=O)(=O)N3CCc4ccccc43)c2)cc1	-	-	-	-	-	-
CCOC(=O)c1c(NC(=O)CSc2nnc(C)s2)sc2c1CCCCC2	-	54	52	-	-	-
CC1CN(C(=O)COC(=O)/C=C/c2cccc([N+](=O)[O-])c2)CC(C)O1 (stereo not given)	-	-	-	-	-	-
CCc1cccc(C)c1N=Cc1c(O)c2ccccc2oc1=O	-	-	-	-	-	54.0
O=C(Nc1ccc(OCC(F)(F)C(F)F)c(C(F)(F)F)c1)c1ccccc1O	-	66	72	-	-	85
COC(=O)c1ccccc1NC(=O)c1ccccc1SC	-	-	-	-	-	-
O=C(O)COc1ccc(C(=O)c2ccccc2)cc1	-	-	-	-	-	-
CCOC(=O)C1=C(COC(=O)COc2ccc(C#N)cc2)NC(=O)NC1C (stereo not given)	-	-	-	-	-	-
Cc1cccc(NC(=O)c2nc[nH]c2C(=O)NCCCCNC(=O)c2[nH]cnc2C(=O)Nc2cccc(C)c2)c1	-	-	-	-	-	-
CCCCn1c(NC(=O)c2ccccc2Cl)c(C#N)c2nc3ccccc3nc21	-	-	-	-	-	59
CCCCCC(=O)N/N=C/c1ccc([N+](=O)[O-])o1	-	-	-	-	-	36
Cc1cc(C)c2[nH]c(C(=O)Nc3ccc(F)cc3Br)cc2c1	-	-	-	-	-	-
O=C(CSc1ccc(Cl)cc1)N/N=C/c1ccc([N+](=O)[O-])o1	-	-	-	-	-	-
COCCCn1[nH]c2c3c(ccc2c1=O)C(=O)c1ccccc1C3=O	-	-	-	-	-	75
Cc1ccc(C(=O)Nc2ccc(F)cc2)cc1NC1=NC2CS(=O)(=O)CC2S1 (stereo not given)	-	-	-	-	-	-
O=C(COc1cccc(Cl)c1)Nc1ccccc1N1CCCCC1	-	-	-	-	-	-
